pIC50: −log10 of the molar value. Active and inactive are the calls of the source. The rule behind the calls is not given here.
Legend:
[1] = biological target: Signal transducer and activator of transcription 3 (Homo sapiens) (UniProt P40763); assay: Inhibition of STAT3 transcriptional activity in human HeLa cells assessed as downregulation of survivin expression upto 80 uM after 24 hrs by western blot analysis; assay type: cell-based; details: dose microM <=80, time […]
Procedure, shortened: (§1)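 HeLa cells treated 24 h with a concentration series. Total cell lysates probed by Western blot with specific antibodies for the STAT3 target gene products cyclin D1, c-Myc and survivin.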

[2] = biological target: Signal transducer and activator of transcription 3 (Homo sapiens) (UniProt P40763); assay: Inhibition of STAT3 in human HeLa cells assessed as decrease in phosphorylation of STAT3 at Tyr705 measured after 24 hrs by Western blot analysis; assay type: cell-based; details: dose microM <=80, time […]
Procedure, shortened: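 HeLa cells exposed 24 h to a range of compound doses. Total cell lysates immunoblotted with specific antibodies for p-STAT3 (Tyr705), p-STAT3 (Ser727) and total STAT3.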

[3] = Half life in Sprague-Dawley rat at 25 mg/kg, IG; assay type: ADME, organism-based; details: in vivo, po
Procedure, shortened: (§2)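 Rats, n = 3 per group, received a single dose either intragastrically (25 mg/kg) or intravenously (5 mg/kg). Plasma concentration–time curves were used to derive t1/2α, t1/2β, Vd/F, CL/F, AUC0–∞, Tmax and Cmax. Absolute oral bioavailability was calculated from the ig and iv data.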

[4] = Half life in Sprague-Dawley rat at 5 mg/kg, iv; assay type: ADME, organism-based; details: in vivo; procedure, shortened: as §2
[5] = biological target: Signal transducer and activator of transcription 3 (Homo sapiens) (UniProt P40763); assay: Inhibition of STAT3 in human HeLa cells assessed as decrease in phosphorylation of STAT3 at Tyr705 upto 80 uM measured after 6 hrs by Western blot analysis; assay type: cell-based; details: dose microM <=80, time 6.0 hrs
Procedure, shortened: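 Time course in HeLa cells given 80 μM compound, sampled from 15 min onward through multiple hours; parallel runs at 20 and 40 μM. Total cell lysates Western blotted for p-STAT3 (Tyr705), p-STAT3 (Ser727) and total STAT3.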

[6] = system: HeLa; assay: Induction of cell cycle arrest in human HeLa cells assessed as accumulation at G2/M phase at 40 uM measured after 24 hrs by flow cytometry analysis (reference value: 11.81%); assay type: functional
[7] = Apparent clearance in Sprague-Dawley rat at 5 mg/kg, iv; assay type: ADME, organism-based; details: in vivo, read-out: CL(app) (converted); procedure, shortened: as §2
[8] = system: HeLa; assay: Induction of apoptosis in human HeLa cells assessed as early apoptotic cells at 10 uM incubated for 24 hrs by Annexin V-FITC/PI staining based flow cytometry (reference value: 2.84%); assay type: functional
[9] = system: A549; assay: Antiproliferative activity against human A549 cells assessed as cell growth inhibition measured after 48 hrs by MTT assay; assay type: functional, cell-based; details: A549, 48 h
[10] = system: HeLa; assay: Induction of apoptosis in human HeLa cells assessed as viable cells at 40 uM incubated for 24 hrs by Annexin V-FITC/PI staining based flow cytometry (reference value: 92.45%); assay type: functional; details: read-out: Activity
[11] = biological target: Proto-oncogene tyrosine-protein kinase Src (Homo sapiens) (UniProt P12931); assay: Inhibition of Src phosphorylation at Tyr416 in human Hela cells upto 80 uM after 24 hrs by Western blot analysis; assay type: cell-based; details: dose microM <=80, time […]
Proto-oncogene tyrosine-protein kinase Src (Homo sapiens), sequence (P12931 2-536 limits assumed): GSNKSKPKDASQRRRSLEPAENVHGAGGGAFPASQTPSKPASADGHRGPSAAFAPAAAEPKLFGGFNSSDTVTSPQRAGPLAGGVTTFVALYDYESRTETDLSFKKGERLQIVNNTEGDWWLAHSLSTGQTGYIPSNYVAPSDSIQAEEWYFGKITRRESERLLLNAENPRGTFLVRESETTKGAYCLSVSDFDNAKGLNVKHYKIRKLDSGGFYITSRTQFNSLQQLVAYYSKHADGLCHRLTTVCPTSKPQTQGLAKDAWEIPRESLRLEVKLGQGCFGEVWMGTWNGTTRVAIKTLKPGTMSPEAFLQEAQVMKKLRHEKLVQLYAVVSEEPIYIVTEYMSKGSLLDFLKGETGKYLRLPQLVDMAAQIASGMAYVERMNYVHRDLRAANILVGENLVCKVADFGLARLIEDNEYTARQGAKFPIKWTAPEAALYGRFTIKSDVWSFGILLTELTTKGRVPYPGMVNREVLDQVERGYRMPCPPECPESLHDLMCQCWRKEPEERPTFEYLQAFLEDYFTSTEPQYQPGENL

[12] = AUC (0 to infinity) in Sprague-Dawley rat at 5 mg/kg, iv; assay type: ADME, organism-based; design: route intravenous, time infinity, dose 5 mg/kg; details: in vivo; procedure, shortened: as §2
[13] = system: HeLa; assay: Induction of apoptosis in human HeLa cells assessed as late apoptotic cells at 40 uM incubated for 24 hrs by Annexin V-FITC/PI staining based flow cytometry (reference value: 4.7%); assay type: functional
[14] = Cytotoxicity against human HeLa cells assessed as inhibition of cell viability at 10 uM measured after 48 hrs by MTT assay; assay type: cell-based; details: read-out: INH
[15] = Antiproliferative activity against human U87MG cells assessed as cell growth inhibition measured after 48 hrs by MTT assay; assay type: functional, cell-based
[16] = system: HeLa; assay: Induction of cell cycle arrest in human HeLa cells assessed as accumulation at S phase at 10 uM measured after 24 hrs by flow cytometry analysis (reference value: 34.04%); assay type: functional
[17] = system: HeLa; assay: Antiproliferative activity against human HeLa cells assessed as cell growth inhibition measured after 48 hrs by MTT assay; assay type: functional, cell-based
Procedure, shortened: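 Growth was read by MTT assay, and IC50 was taken from the dose–response curve. Values are averages of three independent experiments.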

[18] = system: PC-3; assay: Antiproliferative activity against human PC3 cells assessed as cell growth inhibition measured after 48 hrs by MTT assay; assay type: functional, cell-based; details: PC-3, 48 h
[19] = biological target: Signal transducer and activator of transcription 3 (Homo sapiens) (UniProt P40763); assay: Inhibition of STAT3 in human Hela cell lysate assessed as inhibition of protein and DNA interaction upto 100 uM cells preincubated 1 hr by electrophoretic mobility shift assay; assay type: subcellular; details: dose microM <=100, time 1.0 hrs
[20] = Apparent volume of distribution in Sprague-Dawley rat at 5 mg/kg, iv; assay type: ADME, organism-based; details: in vivo; procedure, shortened: as §2
[21] = Cytotoxicity against human HEK 293T cells assessed as cell growth inhibition at 10 uM measured after 48 hrs by MTT assay; assay type: cell-based
[22] = system: HeLa; assay: Induction of cell cycle arrest in human HeLa cells assessed as accumulation at G2/M phase at 20 uM measured after 24 hrs by flow cytometry analysis (reference value: 11.81%); assay type: functional
[23] = system: Caco-2; assay: Antiproliferative activity against human Caco-2 cells assessed as cell growth inhibition measured after 48 hrs by MTT assay; assay type: functional, cell-based; details: Caco-2, 48 h
[24] = AUC (0 to infinity) in Sprague-Dawley rat at 25 mg/kg, IG; assay type: ADME, organism-based; design: route […], time infinity, dose 25 mg/kg; details: in vivo, po; procedure, shortened: as §2
[25] = Selectivity index, ratio of inhibition of IL-6 induced STAT3 transcriptional activity to inhibition against HEK-Blue IL-6 cells assessed as reduction in cell viability at 10 uM
[26] = Cytotoxicity against human HEK-Blue IL-6 cells assessed as cell death at 80 uM; assay type: cell-based; details: hek-blue il-6, 80 µM
[27] = biological target: Signal transducer and activator of transcription 3 (Homo sapiens) (UniProt P40763); assay: Inhibition of STAT3 in human HeLa cells assessed as decrease in phosphorylation of STAT3 at Ser727 after 24 hrs by western blot analysis; assay type: cell-based; details: dose microM <=80, time […]
Procedure, shortened: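 HeLa cells were treated with graded doses for 1 h or 24 h. Total cell lysates were immunoblotted with specific antibodies against p-STAT3 (Tyr705), p-STAT3 (Ser727) and total STAT3.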

[28] = system: HeLa; assay: Induction of apoptosis in human HeLa cells assessed as early apoptotic cells at 20 uM incubated for 24 hrs by Annexin V-FITC/PI staining based flow cytometry (reference value: 2.84%); assay type: functional
[29] = Absolute bioavailability in Sprague-Dawley rat at 25 mg/kg, IG; assay type: ADME, organism-based; details: in vivo, po; procedure, shortened: as §2
[30] = Apparent oral clearance in Sprague-Dawley rat at 25 mg/kg, IG; assay type: ADME, organism-based; details: in vivo, read-out: CL(app) (converted); procedure, shortened: as §2
[31] = biological target: Tyrosine-protein kinase JAK2 (Homo sapiens) (UniProt O60674); assay: Inhibition of Jak2 phosphorylation at Tyr1007/1008 in human Hela cells upto 80 uM after 24 hrs by Western blot analysis; assay type: cell-based; details: dose microM <=80, time […]
Tyrosine-protein kinase JAK2 (Homo sapiens), sequence (O60674 whole entry): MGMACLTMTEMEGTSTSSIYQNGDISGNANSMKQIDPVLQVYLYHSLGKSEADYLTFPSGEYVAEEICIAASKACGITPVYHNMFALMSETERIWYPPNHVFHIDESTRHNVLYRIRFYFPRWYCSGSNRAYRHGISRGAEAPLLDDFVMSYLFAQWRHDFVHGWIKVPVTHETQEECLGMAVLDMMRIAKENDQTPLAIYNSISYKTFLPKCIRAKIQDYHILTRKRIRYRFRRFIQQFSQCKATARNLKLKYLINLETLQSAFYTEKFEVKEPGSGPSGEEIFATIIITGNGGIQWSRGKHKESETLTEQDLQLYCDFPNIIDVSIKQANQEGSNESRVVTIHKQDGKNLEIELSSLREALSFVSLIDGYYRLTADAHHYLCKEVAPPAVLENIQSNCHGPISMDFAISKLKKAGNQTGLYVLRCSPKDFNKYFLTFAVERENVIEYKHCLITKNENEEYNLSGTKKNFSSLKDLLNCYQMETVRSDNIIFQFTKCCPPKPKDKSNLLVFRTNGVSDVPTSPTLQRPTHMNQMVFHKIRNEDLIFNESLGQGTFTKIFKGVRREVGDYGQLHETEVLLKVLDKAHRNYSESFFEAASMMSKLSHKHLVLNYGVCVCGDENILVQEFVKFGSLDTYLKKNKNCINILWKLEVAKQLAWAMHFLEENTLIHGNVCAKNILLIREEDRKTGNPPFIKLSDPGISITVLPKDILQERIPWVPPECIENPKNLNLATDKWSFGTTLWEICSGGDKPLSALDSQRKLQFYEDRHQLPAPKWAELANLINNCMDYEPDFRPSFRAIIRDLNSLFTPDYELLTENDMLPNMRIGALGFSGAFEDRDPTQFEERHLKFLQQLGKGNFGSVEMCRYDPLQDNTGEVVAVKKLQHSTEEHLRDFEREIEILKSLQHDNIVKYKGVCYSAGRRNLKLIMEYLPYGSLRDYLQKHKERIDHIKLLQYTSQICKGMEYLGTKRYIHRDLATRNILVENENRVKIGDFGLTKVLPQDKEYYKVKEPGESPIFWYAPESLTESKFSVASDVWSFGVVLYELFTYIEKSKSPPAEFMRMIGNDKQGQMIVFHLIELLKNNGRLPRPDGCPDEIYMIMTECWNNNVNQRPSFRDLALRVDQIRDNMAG

[32] = biological target: Signal transducer and activator of transcription 3 (Homo sapiens) (UniProt P40763); assay: Inhibition of STAT3 transcriptional activity in human HeLa cells assessed as downregulation of c-Myc expression upto 80 uM after 24 hrs by western blot analysis; assay type: cell-based; details: dose microM <=80, time […]; procedure, shortened: as §1
[33] = system: HeLa; assay: Induction of cell cycle arrest in human HeLa cells assessed as accumulation at G0/G1 phase at 40 uM measured after 24 hrs by flow cytometry analysis (reference value: 54.16%); assay type: functional
[34] = system: HeLa; assay: Induction of apoptosis in human HeLa cells assessed as necrotic cells at 20 uM incubated for 24 hrs by Annexin V-FITC/PI staining based flow cytometry (reference value: 0.02%); assay type: functional

Signal transducer and activator of transcription 3 (Homo sapiens), sequence (P40763 whole entry): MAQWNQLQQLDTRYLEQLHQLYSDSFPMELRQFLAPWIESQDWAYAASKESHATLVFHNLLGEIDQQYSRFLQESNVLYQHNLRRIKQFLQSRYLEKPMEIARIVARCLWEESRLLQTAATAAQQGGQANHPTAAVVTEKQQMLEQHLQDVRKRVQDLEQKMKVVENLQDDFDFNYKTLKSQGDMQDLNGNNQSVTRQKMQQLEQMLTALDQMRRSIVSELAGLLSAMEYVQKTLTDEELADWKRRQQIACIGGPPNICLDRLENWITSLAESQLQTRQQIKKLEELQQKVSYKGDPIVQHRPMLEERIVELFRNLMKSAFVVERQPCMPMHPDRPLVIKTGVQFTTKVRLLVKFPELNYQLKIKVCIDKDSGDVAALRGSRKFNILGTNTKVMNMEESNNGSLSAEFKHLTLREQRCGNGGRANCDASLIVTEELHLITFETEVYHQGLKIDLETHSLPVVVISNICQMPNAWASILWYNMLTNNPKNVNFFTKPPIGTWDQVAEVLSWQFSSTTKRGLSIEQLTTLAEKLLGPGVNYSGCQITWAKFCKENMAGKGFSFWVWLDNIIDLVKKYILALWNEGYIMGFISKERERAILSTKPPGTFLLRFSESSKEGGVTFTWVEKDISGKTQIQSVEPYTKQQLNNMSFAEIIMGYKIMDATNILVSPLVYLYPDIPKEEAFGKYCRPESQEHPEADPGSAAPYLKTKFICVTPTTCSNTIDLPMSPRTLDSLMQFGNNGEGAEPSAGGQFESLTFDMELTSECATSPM

**Q.** What does the source list for `CC(=O)Oc1ccccc1C(=O)Nc1ncc([N+](=O)[O-])s1` [NITAZOXANIDE]?
**A.** inhibition [1]: Dose-dependent effect; inhibition [2]: Dose-dependent effect; half-life [3]: 36 min; half-life [4]: 3 min; inhibition [5]: inactive; Activity [6]: 6.6%; clearance [7]: 8.33 mL/min/kg; Activity [8]: 2.34%; pIC50 [9]: < 4.30; viability at 40 µM [10]: 77.3%; inhibition [11]: inactive; AUC(0-inf) [12]: 11200 ng·h/mL; Activity [13]: 15.12%; cytotoxicity at 48 h, 10 µM [14]: 19.4%; pIC50 [15]: 4.52; Activity [16]: 28.45%; pIC50 [17]: 4.46; pIC50 [18]: 4.35; inhibition [19]: inactive; Vd/F [20]: 0.08 L/kg; inhibition at 48 h, 10 µM [21]: -3.3%; Activity [22]: 8.27%; pIC50 [23]: 4.57; AUC(0-inf) [24]: 3200 ng·h/mL; Selectivity Index [25]: 2.8; Activity [26]: Non-Toxic; inhibition [27]: Dose-dependent effect; Activity [28]: 4.49%; bioavailability [29]: 5.7%; CL/F [30]: 105 mL/min/kg; inhibition [31]: inactive; inhibition [32]: Dose-dependent effect; Activity [33]: 70.64%; Activity [34]: 0.04%

Source: ChEMBL document CHEMBL4706740, “Structure-Activity Study of Nitazoxanide Derivatives as Novel STAT3 Pathway Inhibitors” (ACS Med Chem Lett, 2021)
